The record followed here is ChEMBL document CHEMBL2029224, “Prenylation at the indole ring leads to a significant increase of cytotoxicity of tryptophan-containing cyclic dipeptides” (Bioorg Med Chem Lett, 2012).

Format in all cases: functional, cell-based
For assay [1], the system named is K562. In words: Cytotoxicity against human K562 cells after 72 hrs by MTT assay. As to conditions: K562, 72 h. The essentials: (§1)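 Cells kept in RPMI 1640 with 10% FCS and penicillin/streptomycin at 37 °C, 5% CO2, grown to 80% confluency. Seeded at 30,000 cells/well (K562) or 8,000 cells/well (A2780 sens and cisplatin-resistant CisR). After 24 h, exposed to increasing concentrations for 72 h. MTT added, formazan dissolved in DMSO, absorbance read at 544/690 nm. Viability relative to untreated cells (100%), triplicates, IC50.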
On the technique in general: Tetrazolium dyes change colour on reduction, which living cells bring about.

Assay [2] concerns A2780. In words: Cytotoxicity against human cisplatin resistant A2780 cells after 72 hrs by MTT assay. As to conditions: A2780, 72 h. The essentials:
as §1

The subject of assay [3] is A2780. In words: Cytotoxicity against human cisplatin sensitive A2780 cells after 72 hrs by MTT assay. As to conditions: A2780, 72 h. Summed up:
as §1

The nature of assay [4]: Cytotoxicity against mouse tsFT210 cells.

In brackets after ≈: the same amount, converted by molar mass.

`O=C1N[C@@H](Cc2c[nH]c3ccccc23)C(=O)N[C@H]1Cc1ccccc1`: the IC50 in assay [1], in assay [2] and in assay [3] was greater than 100 µM in each case.
For the compound `O=C1N[C@@H](Cc2c[nH]c3ccccc23)C(=O)N[C@H]1Cc1c[nH]c2ccccc12`, the IC50 in assay [1], in assay [2] and in assay [3] was greater than 100 µM in each case.
As for `O=C1N[C@@H](Cc2c[nH]c3ccccc23)C(=O)N[C@H]1Cc1ccc(O)cc1`, the IC50 in assay [1], in assay [2] and in assay [3] was greater than 100 µM in each case.
With `O=C1N[C@@H](Cc2c[nH]c3ccccc23)C(=O)N2CCC[C@H]12`, the IC50 in assay [1], in assay [2] and in assay [3] was greater than 100 µM each time.
With `O=C1N[C@H](Cc2c[nH]c3ccccc23)C(=O)N2CCC[C@@H]12`, the IC50 in assay [1], in assay [2] and in assay [3] was greater than 100 µM throughout.
On to `O=C1N[C@H](Cc2c[nH]c3ccccc23)C(=O)N2CCC[C@H]12`, for which the IC50 in assay [1], in assay [2] and in assay [3] was greater than 100 µM throughout.
`C[C@@H]1NC(=O)[C@H](Cc2c[nH]c3ccccc23)NC1=O`: the IC50 in assay [1], in assay [2] and in assay [3] was greater than 100 µM in each case.
With `C[C@H]1NC(=O)[C@H](Cc2c[nH]c3ccccc23)NC1=O`, the IC50 in assay [1], in assay [2] and in assay [3] was greater than 100 µM throughout.
In the case of `C[C@H]1NC(=O)[C@@H](Cc2c[nH]c3ccccc23)NC1=O`, the IC50 in assay [1], in assay [2] and in assay [3] was greater than 100 µM each time.
Turning to `C[C@@H]1NC(=O)[C@@H](Cc2c[nH]c3ccccc23)NC1=O`, the IC50 in assay [1], in assay [2] and in assay [3] was greater than 100 µM throughout.
On to `O=C1N[C@@H](Cc2c[nH]c3ccccc23)C(=O)N[C@H]1Cc1c[nH]cn1`, for which the IC50 in assay [1], in assay [2] and in assay [3] was greater than 100 µM each time.
As to `CC(C)=CCc1[nH]c2ccccc2c1C[C@@H]1NC(=O)CNC1=O`, the IC50 (as a rule, the point on the concentration scale where inhibition reaches its midpoint) in assay [1] worked out at 16.7 µM; in assay [2], 85.2 µM; in assay [3], 82.4 µM.
For `CC(C)=CCc1[nH]c2ccccc2c1C[C@@H]1NC(=O)[C@H](CC(C)C)NC1=O`, in that order: 30.1 µM, 75 µM and 92.6 µM.
Taken in the same sequence, the figures for `CC(C)=CCc1[nH]c2ccccc2c1C[C@@H]1NC(=O)[C@H](Cc2c[nH]c3ccccc23)NC1=O` were 29.8 µM, 80.8 µM and 89.7 µM.
Taken in the same sequence, the figures for `CC(C)=CCc1[nH]c2ccccc2c1C[C@@H]1NC(=O)[C@H](Cc2ccc(O)cc2)NC1=O` were 31.6 µM, 83.3 µM and 89.8 µM.
For the compound `CC(C)=CCc1[nH]c2ccccc2c1C[C@@H]1NC(=O)[C@H](Cc2ccccc2)NC1=O`, the IC50 in assay [1] is 70.4 µM; in assay [2], 81.6 µM; in assay [3] it was 87 µM.
For `CC(C)=CCc1[nH]c2ccccc2c1C[C@@H]1NC(=O)[C@H](C)NC1=O`, in that order: 35.2 µM, 82.2 µM and 89.8 µM.
For `CC(C)=CCc1[nH]c2ccccc2c1C[C@@H]1NC(=O)[C@@H](C)NC1=O`, in that order: 34.5 µM, 77 µM and 77.2 µM.
Taken in the same sequence, the figures for `CC(C)=CCc1[nH]c2ccccc2c1C[C@H]1NC(=O)[C@@H](C)NC1=O` were 34.7 µM, 81.1 µM and 85 µM.
Consider `CC(C)=CCc1[nH]c2ccccc2c1C[C@H]1NC(=O)[C@H](C)NC1=O`, for which the IC50 in assay [1] was determined as 35.3 µM; in assay [2] it was 84.3 µM; in assay [3] it was 86.2 µM.
With `CC(C)=CCc1[nH]c2ccccc2c1C[C@@H]1NC(=O)[C@H](Cc2c[nH]cn2)NC1=O`, the figures for the IC50 in assay [1], in assay [2] and in assay [3] were 32.2 µM, 91.7 µM and 91.8 µM, respectively.
`O=C1CNC(=O)[C@H](Cc2c[nH]c3ccccc23)N1`: the IC50 in assay [1], in assay [2] and in assay [3] was greater than 100 µM each time.
Consider `CC(C)=CCc1[nH]c2ccccc2c1C[C@H]1NC(=O)[C@H]2CCCN2C1=O`, for which the IC50 was 30.9 µM in assay [1], 85.6 µM in assay [2] and 93.1 µM in assay [3].
On to `CC(C)=CCc1[nH]c2ccccc2c1C[C@H]1NC(=O)[C@@H]2CCCN2C1=O`, for which the values for the IC50 in assay [1], in assay [2] and in assay [3] were 40.4 µM, 87.8 µM and 100 µM, respectively.
Regarding `CC(C)C[C@@H]1NC(=O)[C@H](Cc2c[nH]c3ccccc23)NC1=O`, the IC50 in assay [1], in assay [2] and in assay [3] was greater than 100 µM in each case.
On to `CC(C)=CCc1[nH]c2ccccc2c1C[C@@H]1NC(=O)[C@H]2CCCN2C1=O`, for which the IC50 was found to be 34.7 µM in assay [1], 92 µM in assay [2] and 106 µM in assay [3].
For `O=C1N[C@@H](Cc2c[nH]c3ccccc23)C(=O)N2CCC[C@@H]12` [BREVIANAMIDE F], in that order: greater than 100 µM, greater than 100 µM and greater than 100 µM.
In the case of `CC(C)=CCc1[nH]c2ccccc2c1C[C@@H]1NC(=O)[C@@H]2CCCN2C1=O` [TRYPROSTATIN B], the MIC in assay [4] was 4.4 µM (≈ 1.55 µg/mL). The IC50 in assay [4] (tsFT210) worked out at 18.8 µM; in assay [1], 21.1 µM; in assay [2], 85.9 µM; in assay [3] it was 82.8 µM.
